Most compounds without a hit are left out; they make up all but 2.2% or so of the library.
SUMO1 PPI mod = alters human SUMO1 binding to SIM partners | inhibition, % at 20 µM | 360,000 compounds, 0.33% hits | AID 602429 | SUMO1 binding to a labelled peptide, TR-FRET, 1 h; in the data active means inhibition above about 37%
Target sequence (P63165 whole entry, looked up): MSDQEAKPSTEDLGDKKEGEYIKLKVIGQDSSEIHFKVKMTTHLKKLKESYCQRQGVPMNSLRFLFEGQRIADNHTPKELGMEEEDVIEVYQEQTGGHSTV
LMPTP block = LMPTP (human) inhibition. P24666. recombinant LMPTP-A, OMFP fluorogenic substrate, fluorescence intensity. inhibition, % at 20 µM. 360,000 compounds, 0.22% hits;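 active means compounds that cut the enzyme signal by at least half of the control window in the single-dose screen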;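 further: plate controls were DMSO wells with enzyme plus substrate for no effect and substrate without enzyme for full effect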
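Test system: LMPTP-A, protein tyrosine phosphatase of low molecular weight; Input: 0.625 nM enzyme; Incubation: 50 min dark incubation at room temperature; Signal: endpoint fluorescence intensity from OMFP dephosphorylation; Read-out basis: % inhibition versus control wells.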
STEP block = STEP (human) phosphatase inhibition | P54829 | recombinant STEP, OMFP fluorogenic substrate, fluorescence | inhibition, % at 20 µM | 360,000 compounds, 0.25% hits;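 active means inhibition at 20 µM, scaled per plate between control wells, above about 37%, limit read from the data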;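 further: 0% = DMSO with enzyme and substrate and 100% = substrate only without enzyme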
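material = STEP tyrosine phosphatase | reagent = fluorogenic phosphatase substrate OMFP at 25 µM final | doses = single compound dose of 20 µM, 1% DMSO final | schedule = 20 min reaction, room temperature, in the dark | measured by = fluorescence, 480/540 nm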
GRK2 aptamer HTS = inhibitors of human GRK2 displacing RNA aptamer; bead flow cytometry, FAM-aptamer displacement from GRK2; inhibition of aptamer binding, % at 10 µM; 330,000 compounds, 0.59% hits;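 active means inhibition of aptamer binding above 40%, roughly 3 SD of noise, on plates passing a quality check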;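 further: median bead fluorescence of bound FAM aptamer so fluorescent compounds give negative values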
Target sequence (P25098 whole entry, looked up): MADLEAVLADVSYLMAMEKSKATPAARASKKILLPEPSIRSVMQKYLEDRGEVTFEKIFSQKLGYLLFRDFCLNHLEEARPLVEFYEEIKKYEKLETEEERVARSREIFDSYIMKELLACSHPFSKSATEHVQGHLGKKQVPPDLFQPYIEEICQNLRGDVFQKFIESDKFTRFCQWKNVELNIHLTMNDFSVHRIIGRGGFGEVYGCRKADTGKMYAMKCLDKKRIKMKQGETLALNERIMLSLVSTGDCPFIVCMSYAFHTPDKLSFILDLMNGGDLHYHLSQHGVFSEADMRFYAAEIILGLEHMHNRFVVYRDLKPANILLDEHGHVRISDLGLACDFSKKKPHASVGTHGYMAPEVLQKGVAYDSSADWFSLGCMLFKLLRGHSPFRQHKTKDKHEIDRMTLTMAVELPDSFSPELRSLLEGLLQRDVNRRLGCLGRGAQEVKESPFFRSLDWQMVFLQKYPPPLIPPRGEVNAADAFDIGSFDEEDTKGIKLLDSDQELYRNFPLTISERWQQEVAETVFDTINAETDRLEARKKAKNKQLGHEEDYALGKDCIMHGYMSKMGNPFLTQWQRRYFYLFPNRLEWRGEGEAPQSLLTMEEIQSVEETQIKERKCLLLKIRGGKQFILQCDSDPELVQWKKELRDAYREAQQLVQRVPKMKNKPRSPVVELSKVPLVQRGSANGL
Scp1 inh = inhibitors of human Scp-1 phosphatase; Recombinant Scp1, phosphopeptide, malachite green phosphate absorbance; Q9GZU7; 340,000 compounds, 0.88% hits; inhibition, % at 20 µM;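 active means inhibition above about 50% at 20 µM, limit read from the data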;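 further: plate controls were DMSO wells with enzyme for no effect and wells lacking enzyme for full effect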
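Test system: SCP-1 catalytic domain; Buffer or medium: Acidic Tris acetate buffer with magnesium and detergent; Also added: Phosphorylated 17-residue peptide substrate; Compound: single 20 µM dose, 1% DMSO; Schedule: enzyme reaction 45 min at room temperature, colour 5 min, stabilisation 30 min; Signal: Phosphate-binding colour reagent, absorbance read at 630 nm.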
DNMT1 inh = DNMT1 (human) enzyme inhibition. P26358. inhibition (reported as % activation of signal), % at 10 µM. AID 588458. 360,000 compounds, 0.83% hits. DNMT1 molecular beacon, Hinp1I cleavage, fluorescence; in the data active means inhibition above about 50%
GRK2 CP1 = confirmation of human GRK2 inhibitors displacing RNA aptamer; shares compounds with GRK2 aptamer HTS; AID 504451; aptamer displacement, % at 10 µM; bead-bound GRK2, FAM-aptamer displacement, flow cytometry; 2,000 compounds, 4% hits;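 active means aptamer displacement above 40%, near three times the noise of non-fluorescent compounds, on plates passing quality checks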;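 further: negative values mostly reflect intrinsic compound fluorescence rather than true enhancement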
Aptamer quench = fluorescent aptamer quenching in GRK2 counter-screen dose response | shares compounds with GRK2 aptamer HTS | fluorescence change (kMESF span), kMESF (no concentration beside the values) | 110 tested, under 10 active | Fluorescent RNA aptamer beads, flow cytometry; stronger effect = higher value;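 active means compounds whose bead fluorescence drops by more than 37 kMESF across the dose range, marking them as dye quenchers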
FAM quench CP1 = aptamer fluorescence quenching in GRK2 counter-screen | fluorescence response (% of DMSO), % at 10 µM | AID 504580 | shares compounds with GRK2 aptamer HTS | 2,000 tested, under 10 active | Carboxyfluorescein RNA aptamer on beads, flow cytometry quenching; stronger effect = lower value;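 active means compounds that quench the bead-bound fluorescent RNA probe, cutting fluorescence to under half of the solvent control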;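 further: counterscreen run without GRK2 so only probe quenching by compound is measured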
GRK2 confirm 2 = human GRK2 inhibition confirmation, cherry pick 2 | shares compounds with GRK2 aptamer HTS | bead-bound GRK2, FAM-aptamer displacement, flow cytometry | inhibition of aptamer binding, % at 10 µM | 360 tested, under 10 active;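 active means inhibition of aptamer binding above 40%, about triple the noise seen with nonglowing compounds, on plates passing quality control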;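 further: negative values mostly come from compounds that fluoresce themselves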
FAM quench CP2 = counter-screen for GRK2 binding hits: quenchers of fluorescent RNA aptamer | shares compounds with GRK2 aptamer HTS | carboxyfluorescein RNA aptamer beads, flow cytometry quenching; stronger effect = lower value | fluorescence response vs DMSO, % at 10 µM | 360 tested, under 10 active | AID 588494;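 active means response vs DMSO under 50%, meaning signal dropped by over half, treated as fluorescence quencher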;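 further: labelled aptamer on streptavidin beads without GRK2 as a quench counter-screen; 100% = bead fluorescence of DMSO wells and lower means quenching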
Starred values were filed as active, the others as inactive; · = not tested or not shown.

SMILES	SUMO1 PPI mod	LMPTP block	STEP block	GRK2 aptamer HTS	Scp1 inh	DNMT1 inh	GRK2 CP1	FAM quench CP1	others
CCOc1ccc(/C=C/C2=Cc3c(sc(NC(=O)CSc4n[nH]c(N)n4)c3C#N)C(C)(C)C2)cc1	22.2	-0.7	-2.8	0.0	-6.2	-18.8	·	·
CCc1c(O)nc(SCC(=O)NCc2ccco2)[nH]c1=O	3.7	-3.4	-0.7	11.0	6.2	13.6	·	·	GRK2 confirm 2=0.8;FAM quench CP2=107.0
O=C(/C=C/c1ccc(Cl)c([N+](=O)[O-])c1)Nc1ccc(NC(=O)c2ccco2)cc1	0.8	1.1	-0.3	·	-1.2	10.5	·	·
C=CCOc1c(CNC2CCCC2)cc(Cl)cc1OC	-5.2	0.3	0.2	87.0*	-10.6	0.3	-1.9	102.4
COc1cccc(N=Nc2c(N)[nH]n3c(=O)cc(-c4ccccc4)nc23)c1	-10.0	8.0	7.8	0.0	-8.5	-13.7	·	·
CCOC(=O)[C@]12CCC=C1N(CCC1=CCCCC1)C(=O)[C@H](CC(=O)NCCCCc1ccccc1)C2	6.9	0.3	·	·	·	·	·	·
COc1cccc(/C=C2\SC(=O)N(CC(=O)NC3C=CS(=O)(=O)C3)C2=O)c1 (stereo unspecified)	-31.1	-0.5	0.7	0.0	-6.5	8.5	·	·
O=C(O)c1ccc(N2CCCC2=O)cc1	2.6	-1.4	-0.6	52.0*	-2.6	2.1	1.8	90.7
CCCC(=O)Nc1ccc2c(c1)nc(CCNC(=O)c1ccccc1)n2C	2.5	0.7	-0.7	0.0	-1.1	6.6	0.8	97.3
CCOC(=O)C1(C)CCCN1C(=O)c1ccc(C(F)(F)F)nc1C (stereo unspecified)	-7.2	-1.9	-3.9	·	·	3.7	·	·
C[C@H](CO)N1C[C@H](C)[C@@H](CN(C)C(=O)c2cc(-c3ccccc3)on2)OCc2cn(nn2)CCCC1=O	2.3	-1.2	1.1	·	·	-1.3	·	·
Cc1c(C(=O)N2CCN(c3ccccn3)CC2)cccc1[N+](=O)[O-]	-3.4	-1.3	-1.8	4.0	-11.7	0.7	1.4	103.0
CC1Cc2ccccc2N1C(=O)CN(C)CC(=O)Nc1cccc(F)c1 (stereo unspecified)	-3.7	-0.2	-1.6	0.0	-9.8	-1.1	·	·
CCOc1ccc(C2=NNC(c3cccnc3)=Nc3ccc(OC)cc32)cc1	-6.2	-0.2	1.1	100.0*	-1.7	-1.6	3.5	101.1
COCCNc1nc(Nc2ccc(C)cc2C)c2sccc2n1	-2.8	16.2	1.1	·	·	-1.6	·	·
COc1ccc(F)cc1-c1cc(NC(C)=O)c2ncc(-c3cccc(C(F)(F)F)c3)n2c1	1.9	3.6	0.7	·	·	-2.2	·	·
Cc1ccccc1CN1C(=O)CN(S(C)(=O)=O)CC1(C)C(=O)Nc1ccc2c(c1)OCCO2 (stereo unspecified)	-1.3	-1.2	·	·	·	·	·	·
Cc1ccc(NC(=O)c2noc3c2CCCCC3)cc1C	0.5	1.3	2.4	100.0*	-5.3	-3.8	0.2	98.9
O=C(O)CC(CC(=O)Nc1nncs1)c1ccccc1 (stereo unspecified)	2.9	-1.2	-0.7	49.0*	-4.2	-3.5	0.1	100.3
COc1cc(OC)nc(Nc2nc(C(N)Cc3ccc(Cl)cc3)cs2)n1 (stereo unspecified)	-74.1	0.7	2.9	·	·	-2.3	·	·
Cc1ccc2nc(/C(C#N)=C\c3ccc([N+](=O)[O-])o3)[nH]c2c1	-33.7	4.0	0.9	26.0	-2.7	2.1	0.1	109.2
Cc1ccc(C(=O)N/N=C/c2ccc(-c3ccccc3[N+](=O)[O-])o2)cn1	1.2	0.1	3.9	0.0	-7.3	-22.9	·	·
COc1ccccc1CN1CC(C(=O)NCC2(O)CCCCC2)CCC1=O (stereo unspecified)	3.6	-0.7	-0.8	·	·	2.3	·	·
O=c1[nH]c(CN2CCN(c3ccccc3)CC2)nc2ccccc12	0.3	-1.9	1.3	0.0	5.6	0.1	·	·	GRK2 confirm 2=9.9;FAM quench CP2=101.0
COc1ccc(N2CCN(C(CNS(=O)(=O)c3ccccc3)c3ccccc3)CC2)cc1 (stereo unspecified)	2.6	-1.5	2.3	47.0*	-10.3	-0.1	2.2	86.1	Aptamer quench=18.9
SMILES	SUMO1 PPI mod	LMPTP block	STEP block	GRK2 aptamer HTS	Scp1 inh	DNMT1 inh	GRK2 CP1	FAM quench CP1	others
Cc1ccc(/C=C2/C(=N)N3N=C(CC(=O)N4CCCC4)SC3=NC2=O)cc1	-2.9	-1.0	3.0	44.0*	-4.3	3.8	3.4	99.7
COCCNc1ncnc2c1ncn2[C@H]1CN(Cc2ccccc2)C[C@@H](CO)O1	0.7	-0.9	4.1	·	·	3.4	·	·
CN(CCO)c1ccc(C=NNc2ccc([N+](=O)[O-])cc2S(=O)(=O)Nc2ccccc2C(=O)O)cc1	8.9	6.7	1.6	35.0	16.0	-32.2	11.5	100.8
CCCCNC(=O)c1nc(-c2cnc(C)cn2)oc1-c1ccc(Cl)cc1	-14.8	1.0	·	·	·	·	·	·
O=C(c1ccco1)N1CCN(Cc2nc3cc(Cl)ccc3c(=O)[nH]2)CC1	12.3	-1.5	-0.9	4.0	-3.5	1.4	·	·	GRK2 confirm 2=-9.0;FAM quench CP2=102.0
CCc1nn(CC(=O)NC2CCN(Cc3ccccc3)CC2)c(=O)c2cc3cc(F)ccc3n12	-15.4	-0.4	-1.6	0.0	-5.3	29.7	·	·
O=C(Nc1cccc(O)c1)c1cc(-c2cccs2)on1	-13.8	1.3	-3.4	1.0	-5.3	-3.5	·	·
OCCN1CCN(c2ncnc3c2ncn3[C@H]2CN(Cc3cccs3)C[C@@H](CO)O2)CC1	0.2	-0.7	-0.3	·	·	-4.2	·	·
O=C(CSc1n[nH]c(-c2ccc(Br)cc2)n1)N1CCOCC1	1.2	-0.1	-2.2	20.0	-3.9	-0.2	-1.9	100.8
Cc1ccc(C(=O)N/N=C/c2cc(Br)ccc2O)cn1	-9.4	-0.3	18.2	73.0*	-12.1	-0.8	-0.9	93.2
